# PubChem BioAssay
# The source made the active and inactive calls.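 Rule for the calls, unless noted: active = visually confirmed hit in the image check and inhibition above 20%; inconclusive = visually confirmed hit but inhibition not above 20%; inactive = no visual hit in the image check.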
# Columns and labels:
# [1] = inhibitors of TNFa-induced NFkB p65 translocation, primary screen, imaging, HUVEC, MLSMR starter and 10KST1 sets (AID 438;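 active = inhibition above 20% together with a positive visual image hit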;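 note: compound added about 3h40 before a 20 min TNFalpha stimulation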;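 for inhibition: signal is the nuclear over cytoplasmic p65 intensity ratio per well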); conditions: HUVEC TNFa-induced p65 nuclear translocation; cell count: measured here: nuclei count (cytotoxicity indicator), at 2.08 µM; inhibition: at 2 µM, stronger effect = higher value, 0% TNFa-plus-vehicle, 100% no-TNFa wells
# [2] = inhibitors of E-selectin induction by TNFa, primary screen, imaging, HUVEC, immunofluorescence, MLSMR starter and 10KST1 sets (AID 487); conditions: HUVEC TNFalpha-induced E-selectin immunofluorescence imaging, at 2 µM; inhibition: stronger effect = higher value; nuclei count: measured here: cell number, toxicity;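 for inhibition: signal is fraction of cell area covered by stained E-selectin grains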;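 for nuclei count: 100% = median nuclei count of all wells on the same plate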
# [3] = DUSP6 inhibitors restoring Erk phosphorylation by chemical complementation, primary imaging in DUSP6-transfected HeLa (AID 609;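 active = compounds giving at least 50% inhibition in the cell-based MKP-3 phosphatase rescue imaging test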;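 for inhibition: phospho-Erk level distribution per well compared with pooled transfected vehicle control wells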); conditions: HeLa MKP-3 transfected, phospho-Erk imaging KS statistic, at 10 µM, cells stimulated with TPA for 15 min
# [4] = biological target: Dual specificity protein phosphatase 6 (Homo sapiens) (UniProt Q16828); experiment: as above; conditions: HeLa MKP-3 transfected, phospho-Erk imaging KS statistic; at 10 µM; stronger effect = higher value; cells stimulated with TPA for 15 min
# Chain of Dual specificity protein phosphatase 6 (Homo sapiens) (Q16828 whole entry, looked up): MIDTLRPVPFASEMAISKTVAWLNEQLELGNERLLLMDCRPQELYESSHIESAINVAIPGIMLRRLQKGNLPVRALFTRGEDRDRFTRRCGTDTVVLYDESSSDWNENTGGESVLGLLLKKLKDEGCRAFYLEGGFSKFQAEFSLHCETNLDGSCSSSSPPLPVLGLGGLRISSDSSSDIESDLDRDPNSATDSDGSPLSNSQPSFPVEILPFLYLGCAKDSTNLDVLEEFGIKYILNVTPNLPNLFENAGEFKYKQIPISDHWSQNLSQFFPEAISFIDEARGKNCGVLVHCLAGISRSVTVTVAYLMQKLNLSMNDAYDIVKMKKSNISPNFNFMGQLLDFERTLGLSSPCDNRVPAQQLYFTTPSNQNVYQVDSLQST
# [5] = biological target: Voltage-gated potassium channel subunit beta-2 (Rattus norvegicus) (UniProt P62483); experiment: KvBeta enzyme negative modulators, primary screen, biochemical, NADPH fluorescence (AID 622;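 active = fluorescence slope higher than the sample average by over 3 SD, cut at about -0.22 in these data, passing the limit was not always enough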;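 note: slope of raw intensity against log time taken from 70 to 1610 s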); conditions: recombinant KvBeta, 4-cyanobenzaldehyde reduction, at 10 µM, stronger effect = higher value
# Chain of Voltage-gated potassium channel subunit beta-2 (Rattus norvegicus) (P62483 whole entry, looked up): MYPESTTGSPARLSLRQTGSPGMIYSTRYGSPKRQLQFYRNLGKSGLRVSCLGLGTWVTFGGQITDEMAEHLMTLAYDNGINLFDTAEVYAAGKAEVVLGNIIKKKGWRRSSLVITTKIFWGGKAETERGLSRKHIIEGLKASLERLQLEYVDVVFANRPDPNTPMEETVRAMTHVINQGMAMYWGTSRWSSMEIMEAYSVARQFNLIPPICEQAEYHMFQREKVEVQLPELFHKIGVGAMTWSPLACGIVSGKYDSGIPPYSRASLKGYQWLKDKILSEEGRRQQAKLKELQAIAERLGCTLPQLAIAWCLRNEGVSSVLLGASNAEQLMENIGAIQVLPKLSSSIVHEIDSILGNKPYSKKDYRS
# [6] = biological target: Voltage-gated potassium channel subunit beta-2 (Rattus norvegicus) (UniProt P62483); experiment: KvBeta positive modulators, primary screen, biochemical, NADPH fluorescence (AID 623;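 active = NADPH fluorescence slope more negative than the mean of all samples by about 3 SD, 99.7% confidence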;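 note: fluorescence intensity change per second fitted from 20 to 320 s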); conditions: Recombinant KvBeta, NADPH fluorescence decrease slope, 10 min; at 10 µM; stronger effect = lower value
# [7] = biological target: Muscarinic acetylcholine receptor M4 (Homo sapiens) (UniProt P08173); experiment: compounds altering M4/GIRK thallium flux, either direction, primary screen, M4 allosteric agonist project, cell-based, HEK293 M4/GIRK, BTC-AM (AID 625;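 active = fluorescence slope after compound addition differing from the mean of all tested samples at 99.7% confidence, mostly higher but some lower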;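 note: thallium influx through GIRK channels coupled to M4 in HEK293 cells with BTC-AM dye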); conditions: at 10 µM, actives lie on both sides
# Chain of Muscarinic acetylcholine receptor M4 (Homo sapiens) (P08173 whole entry, looked up): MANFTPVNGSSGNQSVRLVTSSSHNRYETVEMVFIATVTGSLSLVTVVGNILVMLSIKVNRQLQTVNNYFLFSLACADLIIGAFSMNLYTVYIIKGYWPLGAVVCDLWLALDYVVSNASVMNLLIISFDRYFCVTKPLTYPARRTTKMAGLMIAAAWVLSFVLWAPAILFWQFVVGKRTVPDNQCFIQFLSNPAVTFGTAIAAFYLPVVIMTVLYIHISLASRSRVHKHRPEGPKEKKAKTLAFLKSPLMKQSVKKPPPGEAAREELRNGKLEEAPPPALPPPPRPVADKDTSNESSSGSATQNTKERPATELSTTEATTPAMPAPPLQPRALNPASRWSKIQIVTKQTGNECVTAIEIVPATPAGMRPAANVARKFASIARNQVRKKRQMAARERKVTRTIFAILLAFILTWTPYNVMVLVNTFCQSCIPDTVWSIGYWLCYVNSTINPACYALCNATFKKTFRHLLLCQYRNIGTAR
# Summary of the method: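 Assay system: HEK293 cells with M4 receptor and GIRK channels / Controls: carbachol and DMSO controls / Schedule: 1 h dye loading, 2 min kinetic read / Technique: kinetic fluorescence with BTC-AM dye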
# [8] = inhibitors of larval lipid processing in zebrafish, primary screen, whole organism, PED6 fluorescence, gall bladder and intestine (AID 686;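 active = a full or partial loss of lipid-probe fluorescence in the fish gall bladder, intestine or both, judged by eye; inactive = no fluorescence loss, or compound toxic to the fish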;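 note: larvae 5 to 7 days old with five fish per well; signal comes from phospholipase A2 cleavage of quenched PED6 carried via bile; overnight exposure to compound and PED6 before scoring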); conditions: Zebrafish larvae PED6 lipid processing, fluorescence scoring; screened at 20 µM (by protocol)
# Summary of the method: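 Doses: 20 µM single dose. Test system: live zebrafish larvae aged 5-7 days, whole organism. Quantity: five larvae per well. Measured by: By-eye fluorescence microscopy. Reagent: ingested quenched lipid PED6 at 100 nM. Read-out: visual per-well fluorescence inhibition score. Times: overnight exposure of larvae to compound plus PED6.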
# [9] = inhibitors of Chlamydomonas gravitaxis, primary screen, whole organism, Chlamydomonas reinhardtii, WT vs cilia-less mutant, absorbance, 96-well (AID 463189;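 active = inhibition at or above 50% relative to wild type and mutant plate controls; inactive = inhibition below 50%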;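 note: 0% = wild type cc124 cells in DMSO and 100% = ciliumless bld1 mutant cells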); conditions: OD600 absorbance, 2 days, at 10 µM, stronger effect = higher value
# [10] = measured here: cell density z-score
# [11] = measured here: nuclear c-Myc green intensity z-score
# [12] = measured here: nuclear pErk red intensity z-score, stronger effect = higher value
SMILES,cell count [1],inhibition [1],inhibition [2],nuclei count [2],"z-score [3, 10]","z-score [3, 11]","z-score [3, 12]",inhibition [4],fluorescence slope [5],NADPH fluorescence slope [6],fluorescence slope [7],outcome [8],inhibition [9]
O=C(NCCCN1CCOCC1)C1(c2ccccc2)CCOCC1,610,-2% (inactive),14.3% (inactive),91.3%,-0.279,1.09,-0.449,-3.95% (inactive),-0.501 (inactive),-2.1e-05 (inactive),0.0058 (inactive),inactive,19.5% (inactive)
O=S(=O)(c1cccc2nsnc12)N1CCN(C/C=C/c2ccccc2)CC1,680,3.2% (inactive),16.6% (inactive),117%,-0.555,-0.43,0.591,1.9e-07% (inactive),-0.527 (inactive),-5.7e-05 (inactive),0.00411 (inactive),inactive,45.8% (inactive)
c1ccc(-n2ncc3c(N4CCCC4)ncnc32)cc1,589,-7% (inactive),12.6% (inactive),188%,0.427,1.25,-0.224,7.42% (inactive),-0.378 (inactive),-3.1e-05 (inactive),0.00634 (inactive),inactive,15.7% (inactive)
CCC(C(=O)Nc1nccs1)(C(F)(F)F)C(F)(F)F,719,-18.9% (inactive),-106% (inactive),203%,0.755,0.213,0.296,5.95% (inactive),-0.49 (inactive),-6.4e-05 (inactive),0.00509 (inactive),inactive,0.594% (inactive)
Cc1nc(=O)c(-c2ccccc2)c(C)n1-c1ccc(S(N)(=O)=O)cc1,568,-4.9% (inactive),-74.8% (inactive),154%,0.3,0.245,1.29,7.93% (inactive),-0.406 (inactive),-4.5e-05 (inactive),0.00537 (inactive),inactive,-8.67% (inactive)
CCOC(=O)c1[nH]c2ccc(OC)cc2c1NC(=O)CCN1CCCC(C)C1 (stereo unspecified),521,-0.1% (inactive),9.9% (inactive),100%,-0.422,-0.411,-1.15,11.4% (inactive),-0.351 (inactive),-1.8e-05 (inactive),0.00513 (inactive),inactive,28.8% (inactive)
Cc1cccc(-c2nnc3n2N=C(c2ccc(Br)cc2)CS3)c1,769,-2.9% (inactive),-27.2% (inactive),176%,-0.385,0.639,0.0185,-2.91% (inactive),-0.433 (inactive),-5.4e-05 (inactive),0.006 (inactive),inactive,-0.766% (inactive)
Clc1ccccc1CN(Cc1ccccc1)c1ncnc2nc[nH]c12,523,7.2% (inactive),5.3% (inactive),93%,-3.05,1.38,0.29,1.63% (inactive),-0.481 (inactive),-4.9e-05 (inactive),0.00447 (inactive),inactive,38.7% (inactive)
Cc1cccc(OCCN2CSC(=S)N(C)C2)c1,542,-14.5% (inactive),-138% (inactive),129%,0.0536,-1.14,0.0169,9.42% (inactive),-0.494 (inactive),-7.6e-05 (inactive),0.0046 (inactive),inactive; toxic,45.3% (inactive)
COc1cccc(-c2nc(N3CCCCC3C)c3ccccc3n2)c1O (stereo unspecified),676,1% (inactive),32.7% (inactive),154%,-0.111,1.23,0.615,-5.62% (inactive),-0.465 (inactive),-7.5e-05 (inactive),0.0038 (inactive),inactive; toxic,9.9% (inactive)
COC(=O)c1ccc(C2/C(=C(\O)c3cccc(OC)c3)C(=O)C(=O)N2CCCN(C)C)cc1 (stereo unspecified),632,-19.7% (inactive),-82.8% (inactive),145%,0.797,-1.05,-0.8,7.21% (inactive),-0.524 (inactive),-1.5e-05 (inactive),0.006 (inactive),inactive,20.5% (inactive)
CCCCc1nc(NCC2CCCO2)c(C#N)c2c1COC(C)(C)C2 (stereo unspecified),380,-5.9% (inactive),-69.1% (inactive),135%,-0.8,1.32,-1.16,31.4% (inactive),-0.509 (inactive),-7.2e-05 (inactive),0.00404 (inactive),inactive,-8.27% (inactive)
